From ChEMBL document CHEMBL2034911, “Carbazole alkaloids from the stems of Clausena lansium” (J Nat Prod, 2012)
Active and inactive are the calls of the source. No cut-off for these calls is given here.

Legend:
Assay type in all cases: functional, cell-based
[1] = test system: PC-12; experiment: Neuroprotective activity in rat PC12 cells assessed as inhibition of amyloid beta(25 to 35)-induced cell death at 10 uM incubated 48 hrs […] by MTT assay
Procedure, shortened: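 PC12 cells were grown in DMEM with 5% FBS and 5% equine serum and seeded at 5000 cells/well for 24 h. Basic medium with 15 μM Aβ25−35 was applied for 48 h, with compound (DMSO stock, >1000-fold dilution) co-added, in triplicate. Viability was measured by MTT (4 h), formazan dissolved in DMSO, and absorbance read at 570 nm. ANOVA/Newman–Keuls.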

[2] = test system: PC-12; experiment: Neuroprotective activity in rat PC12 cells assessed as inhibition of SNP-induced cell death at 10 uM incubated 24 hrs post SNP-challenge for 24 hrs by MTT assay
Procedure, shortened: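 PC12 cells were grown in DMEM with 5% FBS and 5% equine serum and seeded at 5000 cells/well for 24 h. Medium was switched to basic medium with 350 μM SNP for 24 h, with compound (DMSO stock, >1000-fold dilution) added at the same time, in triplicate. MTT was added for 4 h, formazan dissolved in DMSO, and A570 read. ANOVA with Newman–Keuls post hoc test.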

[3] = test system: PC-12; experiment: Neuroprotective activity in rat PC12 cells assessed as inhibition of serum starvation-induced cell death after 24 hrs by MTT assay
Procedure, shortened: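 Serum-withdrawal model: PC12 cells (5000/well) were pre-grown 24 h in DMEM with 5% FBS and 5% equine serum, then moved to plain DMEM. Compound (DMSO stock, >1000-fold dilution) was added at the same time, in triplicate, and cells were incubated 24 h at 37 °C, 5% CO2. MTT was added for 4 h, formazan dissolved in DMSO, and A570 read. ANOVA with Newman–Keuls test.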

Compound | Activity [1] | Activity [2] | Activity [3]
O=Cc1ccc2[nH]c3ccccc3c2c1 | inactive | inactive | inactive
COc1c2c(cc3c1[nH]c1ccccc13)[C@H]1O[C@@H](C2)C(C)(C)O1 | Active | Active | inactive
COc1c2c(cc3c1[nH]c1ccccc13)C(=O)C(=C(C)C)C2 | inactive | inactive | inactive
COc1c2c(cc3c1[nH]c1ccccc13)C(=O)O[C@H](C(C)(C)O)[C@H]2O | inactive | inactive | inactive
COc1ccc2[nH]c3c(O)cc(C=O)cc3c2c1 | inactive | Active | inactive
CC(C)=CCc1c(C=O)cc2c([nH]c3ccccc32)c1O | Active | inactive | inactive
CC(C)=CCc1c(C=O)cc(O)c2[nH]c3ccccc3c12 | inactive | inactive | inactive
COc1c2c(cc3c1[nH]c1ccccc13)C(=O)C[C@@H]2O | inactive | inactive | inactive
COC(=O)c1ccc2[nH]c3ccc(OC)cc3c2c1 | inactive | Active | inactive
COc1cc2c(cc1O)[nH]c1cc(O)c(C=O)cc12 | Active | Active | inactive
COc1c2c(cc3c1[nH]c1ccccc13)C(=O)O[C@@H]2[C@H](O)C(C)(C)O | inactive | inactive | inactive
COc1ccc2[nH]c3ccc(C=O)cc3c2c1 | inactive | inactive | inactive
COc1cc(C=O)cc2c1[nH]c1ccccc12 | Active | Active | inactive
COc1c2c(cc3c1[nH]c1ccccc13)[C@H]1O[C@@H]([C@H]2O)C(C)(C)O1 | inactive | inactive | inactive
COc1ccc2[nH]c3c4c(c(C=O)cc3c2c1)OC(C)(C)C=C4 | inactive | Active | inactive
COc1ccc2[nH]c3cc(OC)c(C=O)cc3c2c1 | inactive | inactive | inactive
COc1cc2c(cc1O)[nH]c1c(CC=C(C)C)c(O)c(C=O)cc12 | Active | inactive | inactive
